Measured values reported in ChEMBL document CHEMBL5154742, “Thiosugar naphthalene diimide conjugates: G-quadruplex ligands with antiparasitic and anticancer activity” (Eur J Med Chem, 2022).
Activity calls are given as the source filed them. No cut-off for these calls is given here.

Legend:
[1] = Selectivity index, ratio of IC50 for human MRC5 cells to IC50 for human HT-29 cells; assay type: toxicity; conditions: MRC5 cells versus HT-29 cells, read-out: Selectivity Index
Summary of the method: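 Selectivity index: MRC-5 IC50 divided by HT-29 IC50.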

[2] = Selectivity index, ratio of IC50 for cytotoxicity against human MRC5 cells to IC50 for antileishmanial activity against Leishmania major (MHOM/IL/80/Friedlin) promastigotes; assay type: toxicity, cell-based; conditions: read-out: Selectivity Index
Summary of the method: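 Selectivity index: MRC-5 IC50 divided by L. major promastigote IC50.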

Quadruplex DNA [3] = experiment: Binding affinity to parallel G-quadruplex DNA TGGGGT TGGGGT TGGGGT TGGGGT (unknown origin) by mass spectrometric analysis; assay type: nucleic-acid assay
Summary of the method: (§1)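 Native ESI-FTICR MS in negative ion mode under soft conditions, in 100 mM ammonium acetate; DNA at 5 μM with ligand at 10 μM.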

Quadruplex DNA [4] = experiment: Binding affinity to human G-quadruplex telomeric DNA F21T (5'-duplex GGG TTAGGG TTAGGG TTAGGG-3') assessed as change in melting temperature at 1 uM incubated for 5 min by FRET assay; assay type: nucleic-acid assay
Summary of the method: (§2)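 Fluorescently labelled oligonucleotide annealed (95 °C, 5 min) in 10 mM lithium cacodylate/90 mM LiCl, pH 7.2; 0.2 μM final, with or without ligand. Held 5 min at 25 °C, then heated 0.5 °C/min to 95 °C. Tm taken at normalized signal 0.5; ΔTm = Tm with ligand minus Tm without. Tested in duplicate.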

HT-29 = experiment: Cytotoxicity against human HT-29 cells assessed as reduction in cell viability incubated for 48 hrs by MTT assay; assay type: functional, cell-based; conditions: HT-29, 48 h
Summary of the method: (§3)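 MTT assay: 5×10^3 cells per well in DMEM with 10% hiFBS (4.5 g/L glucose for HT-29, 1 g/L for MRC-5), exposed to increasing compound concentrations for 48 h at 37 °C. MTT added for 4 h, formazan dissolved in DMSO, absorbance read at 575 nm. IC50 from four-parameter logistic fit.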

Trypanosoma brucei = experiment: Antitrypanosomal activity against Trypanosoma brucei incubated for 72 hrs by alamar blue dye based fluorimetry analysis; assay type: functional, organism-based
Summary of the method: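 Bloodstream-form T. brucei S16 (Lister 427, MiTat 1.2), 1×10^3 per well in HMI-9 with 20% hiFBS, exposed to increasing compound concentrations for 72 h at 37 °C, 5% CO2. Resazurin then added for 4 h, cells lysed with SDS, fluorescence read at ex 550/em 590 nm. IC50 from four-parameter logistic fit; three independent runs, each in triplicate.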

[5] = Selectivity index, ratio of IC50 for cytotoxicity against human MRC5 cells to IC50 for antitrypanosomal activity against Trypanosoma brucei; assay type: toxicity, cell-based; conditions: MRC5 cells versus Trypanosoma brucei, read-out: Selectivity Index
Summary of the method: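 Selectivity index: MRC-5 IC50 divided by T. brucei IC50.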

Quadruplex DNA [6] = experiment: Binding affinity to human G-quadruplex telomeric DNA F21T (5'-duplex GGG TTAGGG TTAGGG TTAGGG-3') by mass spectrometric analysis; assay type: nucleic-acid assay; summary of the method: as §1
[7] = Cytotoxicity against human MRC5 cells assessed as reduction in cell viability incubated for 48 hrs by MTT assay; assay type: toxicity, cell-based; summary of the method: as §3
Leishmania major = experiment: Antileishmanial activity against Leishmania major (MHOM/IL/80/Friedlin) promastigotes assessed as reduction in parasite growth incubated for 72 hrs by MTT assay; assay type: functional, organism-based
Summary of the method: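 L. major Friedlin promastigotes, 1×10^6/mL in modified RPMI-1640 with 10% hiFBS, exposed to increasing compound concentrations for 72 h at 28 °C; proliferation read by MTT; IC50 from four-parameter logistic fit versus untreated controls.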

[8] = Drug uptake in Trypanosoma brucei at 10 uM incubated for 2 hrs by fluorescence based multiplate reader method; assay type: ADME
Quadruplex DNA [9] = experiment: Binding affinity to human G-quadruplex telomeric DNA F21T (5'-duplex GGG TTAGGG TTAGGG TTAGGG-3') assessed as change in melting temperature at 5 uM incubated for 5 min by FRET assay; assay type: nucleic-acid assay; summary of the method: as §2
Quadruplex DNA [10] = experiment: Binding affinity to human G-quadruplex telomeric DNA F21T (5'-duplex GGG TTAGGG TTAGGG TTAGGG-3') assessed as change in melting temperature at 2 uM incubated for 5 min by FRET assay; assay type: nucleic-acid assay; summary of the method: as §2
[11] = Drug localization in nucleus of human HT-29 cells at 25 uM incubated for 30 to 120 mins by DAPI staining based fluorescence microscopic analysis; assay type: ADME, subcellular; conditions: ht-29, 25 µM, time 30-120 min
Summary of the method: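 HT-29 cells grown 24 h on coverslips in FBS-free medium, then exposed to 25 μM compound for 30 or 120 min at 37 °C. Mounted in DAPI medium and imaged by widefield fluorescence microscopy; compound emission collected at 578–610 nm, DAPI at 437–474 nm.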

[12] = Drug uptake in human HT-29 cells at 10 uM incubated for 2 hrs by fluorescence based multiplate reader method; assay type: ADME, cell-based; conditions: ht-29, 2 h
Summary of the method: (§4)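 225,000 trypsinized cells incubated with 10 μM compound in 0.75 mL medium for 2 h at 37 °C; washed three times with PBS, lysed in 3% SDS and sonicated. NDI fluorescence read at ex 485/em 535 nm, quantified against a calibration curve in cell lysate and normalized to BCA protein. Reported as % of compound added.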

[13] = Drug localization in cytoplasm of Trypanosoma brucei at 5 uM incubated for 30 to 120 mins by DAPI staining based fluorescence microscopic analysis; assay type: ADME, subcellular; conditions: time 30-120 min
Summary of the method: (§5)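 T. brucei at 1×10^7/mL exposed to 5 μM compound in FBS-free medium for 30 and 120 min at 37 °C; fixed in cold 4% paraformaldehyde, DAPI-stained and imaged by widefield microscopy. Compound excited with the 542–566 filter and emission collected at 578–610 nm.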

[14] = Drug localization in nucleus of Trypanosoma brucei at 5 uM incubated for 30 to 120 mins by DAPI staining based fluorescence microscopic analysis; assay type: ADME, subcellular; conditions: time 30-120 min; summary of the method: as §5
[15] = Drug uptake in human MRC5 cells at 10 uM incubated for 2 hrs by fluorescence based multiplate reader method; assay type: ADME, cell-based; conditions: mrc5, 2 h; summary of the method: as §4

Row | SMILES | selectivity ratio [1] | selectivity ratio [2] | Activity (Quadruplex DNA [3]) | ΔTm (Quadruplex DNA [4]) [°C] | IC50 (HT-29) [nM] | IC50 (Trypanosoma brucei) [nM] | selectivity ratio [5] | Activity (Quadruplex DNA [6]) | IC50 at 48 h [7] [nM] | IC50 (Leishmania major) [nM] | Drug uptake [8] [%] | ΔTm (Quadruplex DNA [9]) [°C] | ΔTm (Quadruplex DNA [10]) [°C] | Drug uptake [11] | Drug uptake [12] [%] | Drug uptake [13] | Drug uptake [14] | Drug uptake [15] [%]
1 | CN(C)CCCN1C(=O)c2ccc3c4c(c(NCc5cn(CCO[C@@H]6O[C@H](CO)[C@H](O)[C@H](O)[C@H]6O)nn5)cc(c24)C1=O)C(=O)N(CCCN(C)C)C3=O | 3.9 | 0.14 | Active | 10 | 500 | 50 | 38.8 | Active | 1940 | 13900 |  |  |  |  |  |  |  | 
2 | CN(C)CCCN1C(=O)c2ccc3c4c(c(NCc5cn(CCS[C@@H]6O[C@H](CO)[C@H](O)[C@H](O)[C@H]6O)nn5)cc(c24)C1=O)C(=O)N(CCCN(C)C)C3=O | 4.4 | 2.1 | Active | 10 | 350 | 40 | 38.7 | Active | 1550 | 740 |  |  |  |  |  |  |  | 
3 | O=C1c2ccc3c4c(c(NCc5cn(CCS[C@@H]6O[C@H](CO)[C@H](O)[C@H](O)[C@H]6O)nn5)cc(c24)C(=O)N1CCN1CCOCC1)C(=O)N(CCN1CCOCC1)C3=O | 0.9 | 0.8 |  | 1 | 26500 | 850 | 27.6 |  | 23500 | 30000 | 6.8 | 5 |  |  |  |  |  | 
4 | O=C1c2ccc3c4c(c(NCc5cn(CCO[C@@H]6O[C@H](CO)[C@H](O)[C@H](O)[C@H]6O)nn5)cc(c24)C(=O)N1CCN1CCOCC1)C(=O)N(CCN1CCOCC1)C3=O | 2.9 | 0.38 |  | 1 | 3600 | 150 | 69.3 |  | 10400 | 27500 | 5.4 |  | 5 |  |  |  |  | 
5 | CN(C)CCCN1C(=O)c2ccc3c4c(c(NCc5cn(CCO[C@@H]6O[C@H](CO)[C@@H](O[C@H]7O[C@H](CO)[C@@H](O)[C@H](O)[C@H]7O)[C@H](O)[C@H]6O)nn5)cc(c24)C1=O)C(=O)N(CCCN(C)C)C3=O | 3.8 | 2.3 |  | 10 | 480 | 60 | 30 |  | 1800 | 800 | 7 |  |  | Active | 20.9 | Active | Active | 25.5
6 | CN(C)CCCN1C(=O)c2ccc3c4c(c(NCc5cn(CCS[C@@H]6O[C@H](CO)[C@@H](O[C@H]7O[C@H](CO)[C@@H](O)[C@H](O)[C@H]7O)[C@H](O)[C@H]6O)nn5)cc(c24)C1=O)C(=O)N(CCCN(C)C)C3=O | 9.8 | 5.7 | Active | 10 | 300 | 60 | 49 | Active | 2940 | 510 | 4.3 |  |  | Active | 23.1 | Active | Active | 20.7
